Most compounds without a hit are left out; they make up all but 3.5% or so of the library.
MrgX1 PAM: allosterically activates human MrgX1 receptor signaling; B-score at 10 µM; AID 588675; actives 0.63% (n = 310,000); MrgX1-HEK293, Fluo-4 calcium flux, FDSS; hits give high values;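 active means plate-corrected calcium response at least 3 library SD above typical, normal starting fluorescence, not activating the receptor alone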;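 further: compound read alongside a low EC10 to EC30 dose of BAM8-22 agonist; peak minus trough fluorescence over baseline measured at the second addition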
Target sequence (Q96LB2 whole entry, looked up): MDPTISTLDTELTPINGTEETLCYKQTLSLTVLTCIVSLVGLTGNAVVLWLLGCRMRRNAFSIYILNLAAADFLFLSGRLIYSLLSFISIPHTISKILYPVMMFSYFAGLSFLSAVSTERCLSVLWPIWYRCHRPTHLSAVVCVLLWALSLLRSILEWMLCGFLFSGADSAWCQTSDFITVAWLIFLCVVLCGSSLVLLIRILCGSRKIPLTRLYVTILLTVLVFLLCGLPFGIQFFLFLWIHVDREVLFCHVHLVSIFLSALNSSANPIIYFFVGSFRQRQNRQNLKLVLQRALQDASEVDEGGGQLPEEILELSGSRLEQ
MrgX1 antag: human MrgX1 receptor antagonism, primary screen; Q96LB2; actives 1.3% (n = 310,000); MRGX1-HEK293 calcium flux, Fluo-4, BAM8-22 antagonism; hits give low values; B-score at 10 µM;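 active means calcium-response B-score plate-corrected more than 3 library SD below zero, starting fluorescence within 5 deviations, no agonist response on first addition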;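 further: peak minus trough fluorescence over baseline after final BAM8-22 challenge near maximal dose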
RGS4 pot: potentiators or activators of RGS4 | HEK293 M3R/inducible RGS4, carbachol calcium flux Fluo4; hits give low values | B-score at 10 µM | actives 0.92% (n = 310,000) | AID 463111;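 active means B-score of the integrated calcium signal more than 4 SD below the library mean, with starting fluorescence not abnormally high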;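 further: negative B-score means reduced calcium response which marks RGS4 activation or potentiation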
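Reagent: ECmax carbachol challenge; Test system: M3R-expressing HEK293 line, RGS4 induced by doxycycline; Schedule: overnight RGS4 induction, 30 min dye load 37 °C, 20 min compound RT; Detection: calcium dye Fluo4 fluorescence; Read-out: Agonist-evoked peak-minus-minimum fluorescence over baseline, integrated ratio, B score.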
MrgX1 ag: activates human MrgX1 receptor signaling | MrgX1-HEK293 cells, Fluo-4 calcium fluorescence, agonist mode; hits give high values | B-score at 10 µM | actives 0.44% (n = 310,000);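 active means calcium response B-score plate-corrected fluorescence ratio at least 3 library SD, with starting fluorescence B-score inside 5 SD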
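Assay system: stable human MrgX1 HEK293 cell line. Quantity: 15,000 cells per well. Schedule: cells plated overnight, dye loaded 0.5 h 37 °C, 0.5 h room temperature. Detection: Fluo-4 NW calcium-flux fluorescence, kinetic read. Read-out basis: peak-minus-minimum fluorescence over baseline, converted to B scores. Control set: positive and negative control wells on each plate.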
RGS4 inh: inhibitors of human RGS4. AID 463165. actives 0.45% (n = 310,000). B-score at 10 µM. HEK293 M3R/RGS4 inducible, Fluo-4 calcium flux; hits give high values; triggered by carbachol at its EC20;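 active means B-score, a plate-corrected calcium signal, over three deviations above library mean, with baseline fluorescence within five deviations of library mean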;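 further: RGS4 expression induced by doxycycline in cells with stable M3 receptor; B-score is computed from the integrated fluorescence ratio over baseline after carbachol; higher B-score means a larger calcium signal and so more RGS4 inhibition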
Target sequence (P49798 whole entry, looked up): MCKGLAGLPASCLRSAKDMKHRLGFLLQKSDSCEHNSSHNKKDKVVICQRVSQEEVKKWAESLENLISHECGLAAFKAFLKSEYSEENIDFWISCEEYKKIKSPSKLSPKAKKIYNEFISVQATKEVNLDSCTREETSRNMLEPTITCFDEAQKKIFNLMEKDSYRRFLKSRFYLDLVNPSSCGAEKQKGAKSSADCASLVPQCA
MrgX1 ant reconf: confirmation of human MrgX1 receptor antagonists. AID 602420. shares compounds with MrgX1 antag. actives 19% (n = 2,300). MrgX1-HEK293, BAM8-22 calcium flux, Fluo-4; hits give low values. remaining BAM8-22 calcium response % of control (hits give low values), % at 10 µM;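 active means remaining agonist calcium response no higher than 100% minus 3 SD of agonist-only control wells, with starting fluorescence near control levels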;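 further: agonist BAM8-22 given at a near maximal EC90 to ECmax level; peak minus minimum fluorescence divided by baseline after agonist addition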
HEK293 Ca flux: MrgX1 antagonist counter-screen hit in parental HEK293 cells; actives 2% (n = 4,000); shares compounds with MrgX1 antag; fluorescence ratio F(max-min)/F0 at 10 µM; Fluo-4 calcium fluorescence, FDSS; AID 624111;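 active means duplicate-averaged calcium fluorescence ratio at least three times the standard deviation of buffer wells, a nonspecific response in parental cells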
HEK293 Ca counter: activity in parental HEK293 cells without MrgX1 | parental HEK293 calcium flux, Fluo-4 fluorescence ratio; hits give high values | actives 0.4% (n = 4,000) | fluorescence ratio F(max-min)/F0 at 10 µM | shares compounds with MrgX1 antag;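 active means calcium fluorescence ratio, averaged over duplicates, at least 3 SD of the buffer-well ratio, meaning a nonspecific response in receptor-free cells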;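 further: untransfected parental HEK293 lacking MrgX1 used as counterscreen for MrgX1 allosteric activators; fluorescence change taken during the second addition on a kinetic imager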
HEK293 Ca cntr2: MrgX1 activator counter-screen hit in parental HEK293 cells. shares compounds with MrgX1 antag. Fluo-4 calcium fluorescence (FDSS); hits give high values. fluorescence ratio F(max-min)/F0 at 10 µM. actives 8.7% (n = 4,000);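 active means calcium fluorescence ratio at least three times the spread of buffer wells, meaning a non-specific response in parental cells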
Each line names hits and unclear results; the compound was inactive in the other large screens (follow-up assays come after a bar, where shown).

Cn1c(=O)n(Cc2ccccc2)c2ccccc21	none
CC(=O)Oc1ccc(/C=C2/SC(=S)N(Cc3ccccc3)C2=O)cc1	none
Cc1ccc(S(=O)(=O)CCc2nc3ccccc3[nH]2)cc1C	MrgX1 antag -4.67 | MrgX1 ant reconf inactive | HEK293 Ca flux inactive | HEK293 Ca counter inactive | HEK293 Ca cntr2 inactive
CCCCCN(C(=O)CCC(=O)OCC(=O)Nc1ccc(C)cc1F)c1c(N)n(CCCC)c(=O)[nH]c1=O	none
COc1ccc(OC)c(NC(=O)c2cc(-c3cc(C)c(C)cc3O)n[nH]2)c1	none
O=C(c1cccc(-n2cccc2)c1)N1CCN(S(=O)(=O)c2ccccc2)CC1	none
Cc1ccccc1N1C(=O)CN(Cc2sccc2C)C1=S	none
COc1ccc(/C=C/c2cccc[n+]2C)c(O)c1	none
O=S(=O)(NCCc1csc(-c2cccnc2)n1)c1ccc(Cl)s1	MrgX1 antag -4.9 | MrgX1 ant reconf 79% | HEK293 Ca flux inactive | HEK293 Ca counter inactive | HEK293 Ca cntr2 inactive
COC(=O)c1ccc(NC(=O)CSc2ccccc2)cc1	MrgX1 antag -5.9 | MrgX1 ant reconf inactive | HEK293 Ca flux inactive | HEK293 Ca counter inactive | HEK293 Ca cntr2 inactive
Cc1coc2c1c(C)cc1oc(=O)c(CC(=O)N[C@@H](C)C(=O)O)c(C)c12	none
CCC(CC)C(=O)N1CC(=O)Nc2ccc(F)cc2C1c1ccc(F)cc1 (stereo not given)	none
O=C(NCC1CCCN1S(=O)(=O)c1ccccc1)C(=O)NC1CC1 (stereo not given)	MrgX1 antag -4.6 | MrgX1 ant reconf inactive | HEK293 Ca flux inactive | HEK293 Ca counter inactive | HEK293 Ca cntr2 inactive
COc1ccc(C2N(c3ccc(F)cc3)C(=O)C3CCCN32)cc1 (stereo not given)	MrgX1 antag -6.3 | MrgX1 ant reconf inactive | HEK293 Ca flux inactive | HEK293 Ca counter inactive | HEK293 Ca cntr2 inactive
COc1ccccc1-c1nnc(SC2CCc3ccccc3NC2=O)s1 (stereo not given)	MrgX1 antag -6.39 | MrgX1 ant reconf inactive | HEK293 Ca flux inactive | HEK293 Ca counter inactive | HEK293 Ca cntr2 inactive
CN(C)CCCNc1ncnc2scc(-c3ccccc3)c12	none
O=C(CSc1nnc(C2COc3ccccc3O2)o1)N1CCCc2ccccc21 (stereo not given)	MrgX1 antag -4.5 | MrgX1 ant reconf inactive | HEK293 Ca flux inactive | HEK293 Ca counter inactive | HEK293 Ca cntr2 inactive
O=C(c1ccco1)N1CCN(c2ncnc3scc(-c4ccc(F)cc4)c23)CC1	none
COC(=O)c1ccc(NC(=O)CN2CCN(c3ccccc3)CC2)cc1	MrgX1 antag -6.7 | MrgX1 ant reconf inactive | HEK293 Ca flux inactive | HEK293 Ca counter inactive | HEK293 Ca cntr2 inactive
CCOC(=O)c1nn(-c2ccccc2)c2nnc(Cc3ccccc3)c(=O)n12	none
Cc1ccc(CNc2nc3ccccc3n2C)o1	none
OCCN(CCO)c1ccc2ccccc2c1	none
Cc1ccc(S(=O)(=O)N(C)c2ccc(C(=O)N3CCN(Cc4ccc5c(c4)OCO5)CC3)cc2)cc1	MrgX1 antag -5.2 | MrgX1 ant reconf inactive | HEK293 Ca flux inactive | HEK293 Ca counter inactive | HEK293 Ca cntr2 inactive
CC1(C)CC(NC(=O)c2ccc(Cl)c(Cl)c2)CC(C)(C)N1	none
Cc1cc(C)cc(NC(=O)C2CCN(S(=O)(=O)c3ccc4[nH]c(=O)ccc4c3)CC2)c1	MrgX1 antag -6.4 | MrgX1 ant reconf inactive | HEK293 Ca flux inactive | HEK293 Ca counter inactive | HEK293 Ca cntr2 inactive
CCOc1ccccc1C(=O)NC(C)c1ccc2c(c1)OCO2 (stereo not given)	MrgX1 antag -5.3 | MrgX1 ant reconf inactive | HEK293 Ca flux inactive | HEK293 Ca counter inactive | HEK293 Ca cntr2 inactive
CN1CCN(C(=S)Nc2cccc(Cl)c2)CC1	MrgX1 antag -4.9 | MrgX1 ant reconf inactive | HEK293 Ca flux inactive | HEK293 Ca counter inactive | HEK293 Ca cntr2 inactive
COc1ccc(-c2nc3ccccc3nc2-c2ccccc2)cc1OC	none
Cc1cc(NC(=O)CSc2ccc(-c3ccc(Br)cc3)nn2)no1	MrgX1 antag -8.2 | MrgX1 ant reconf inactive | HEK293 Ca flux inactive | HEK293 Ca counter inactive | HEK293 Ca cntr2 inactive
O=C(O)c1ccc(N/N=C/c2ccc(-c3ccccc3)cc2)cc1	none (no result: MrgX1 PAM, MrgX1 antag, MrgX1 ag)
CC(C)CCNC(=O)C(=O)NCC1OCCCN1S(=O)(=O)c1cccs1 (stereo not given)	none
CSc1cccc(NC(=S)N(CCC(C)C)C2CCN(C(C)C)CC2)c1	MrgX1 antag -6.3 | MrgX1 ant reconf inactive | HEK293 Ca flux inactive | HEK293 Ca counter inactive | HEK293 Ca cntr2 inactive
COc1ccc2c(c1)c(C(O)CN1CCN(Cc3ccc4c(c3)OCO4)CC1)c(C)n2C (stereo not given)	none
CSc1n[nH]c2nc3c(c(=O)n12)C1(CCCC1)Cc1ccccc1-3	MrgX1 antag -5.4 | MrgX1 ant reconf inactive | HEK293 Ca flux inactive | HEK293 Ca counter inactive | HEK293 Ca cntr2 inactive
CCOC(=O)N1CCN(C(=O)C2COc3ccccc3O2)CC1 (stereo not given)	MrgX1 antag -7.8 | MrgX1 ant reconf inactive | HEK293 Ca flux inactive | HEK293 Ca counter inactive | HEK293 Ca cntr2 inactive
CC1(C)CC(=O)N(CC(=O)O)c2ccccc2S1	MrgX1 antag -4.53 | MrgX1 ant reconf inactive | HEK293 Ca flux inactive | HEK293 Ca counter inactive | HEK293 Ca cntr2 inactive
CN1CCOCCOCCN(C)C1=O	MrgX1 antag -4.59 | MrgX1 ant reconf inactive | HEK293 Ca flux inactive | HEK293 Ca counter inactive | HEK293 Ca cntr2 inactive
CCN(C(=O)CSc1nc2ccccc2c(=O)n1C(C)COC)C1CCS(=O)(=O)C1 (stereo not given)	none
O=C(c1ccc2nc(-c3ccco3)c(-c3ccco3)nc2c1)N1CCN(c2ncccn2)CC1	MrgX1 antag -6 | MrgX1 ant reconf 83% | HEK293 Ca flux inactive | HEK293 Ca counter inactive | HEK293 Ca cntr2 inactive
COCCn1c(C)cc(C(=O)CSc2n[nH]c(N)n2)c1C	MrgX1 antag -4.83 | MrgX1 ant reconf inactive | HEK293 Ca flux inactive | HEK293 Ca counter inactive | HEK293 Ca cntr2 inactive
Cc1ccc(NC(=O)CCNS(=O)(=O)c2cc(Br)cnc2N)c(Cl)c1	MrgX1 antag -5.5 | MrgX1 ant reconf inactive | HEK293 Ca flux inactive | HEK293 Ca counter inactive | HEK293 Ca cntr2 inactive

High-throughput results from PubChem.
